Assay results taken from ChEMBL document CHEMBL1132147, “2-(2-Phenylcyclopropyl)imidazolines: reversed enantioselective interaction at I(1) and I(2) imidazoline receptors” (J Med Chem, 1999).

Tests used:
[1] = target: T1, Adrenergic receptor alpha-2 (Rattus norvegicus, UniProt P22086+P19328+P22909); experiment: Displacement of [3H]-clonidine from Alpha-2 adrenergic receptor of rat cortex membranes; assay type: cell membranes, Membrane
T1 sequence (P22086 whole entry): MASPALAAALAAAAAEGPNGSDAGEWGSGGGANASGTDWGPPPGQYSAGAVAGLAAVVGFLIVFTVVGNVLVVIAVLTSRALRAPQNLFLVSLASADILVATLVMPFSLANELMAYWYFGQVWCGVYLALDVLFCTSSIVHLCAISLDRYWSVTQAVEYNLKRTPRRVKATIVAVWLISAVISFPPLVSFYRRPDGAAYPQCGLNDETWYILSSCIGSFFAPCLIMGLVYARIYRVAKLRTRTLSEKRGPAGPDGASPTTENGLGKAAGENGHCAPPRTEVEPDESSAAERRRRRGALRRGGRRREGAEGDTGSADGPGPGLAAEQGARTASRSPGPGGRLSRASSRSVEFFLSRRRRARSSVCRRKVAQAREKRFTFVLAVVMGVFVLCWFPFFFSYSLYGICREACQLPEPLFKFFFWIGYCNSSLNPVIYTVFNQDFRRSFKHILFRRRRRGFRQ
T1 sequence (P19328 whole entry): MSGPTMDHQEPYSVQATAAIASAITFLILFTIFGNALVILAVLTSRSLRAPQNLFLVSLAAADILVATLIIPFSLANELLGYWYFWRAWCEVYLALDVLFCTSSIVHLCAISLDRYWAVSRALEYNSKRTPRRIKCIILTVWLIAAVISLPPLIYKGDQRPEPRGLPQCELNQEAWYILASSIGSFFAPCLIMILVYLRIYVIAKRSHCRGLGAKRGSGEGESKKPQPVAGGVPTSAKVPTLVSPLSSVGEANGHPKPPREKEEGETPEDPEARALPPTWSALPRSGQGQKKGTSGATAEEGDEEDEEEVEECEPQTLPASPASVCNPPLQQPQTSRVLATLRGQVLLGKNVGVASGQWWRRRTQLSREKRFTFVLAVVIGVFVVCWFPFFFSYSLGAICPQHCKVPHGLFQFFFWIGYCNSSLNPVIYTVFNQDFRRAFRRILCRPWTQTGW
T1 sequence (P22909 whole entry): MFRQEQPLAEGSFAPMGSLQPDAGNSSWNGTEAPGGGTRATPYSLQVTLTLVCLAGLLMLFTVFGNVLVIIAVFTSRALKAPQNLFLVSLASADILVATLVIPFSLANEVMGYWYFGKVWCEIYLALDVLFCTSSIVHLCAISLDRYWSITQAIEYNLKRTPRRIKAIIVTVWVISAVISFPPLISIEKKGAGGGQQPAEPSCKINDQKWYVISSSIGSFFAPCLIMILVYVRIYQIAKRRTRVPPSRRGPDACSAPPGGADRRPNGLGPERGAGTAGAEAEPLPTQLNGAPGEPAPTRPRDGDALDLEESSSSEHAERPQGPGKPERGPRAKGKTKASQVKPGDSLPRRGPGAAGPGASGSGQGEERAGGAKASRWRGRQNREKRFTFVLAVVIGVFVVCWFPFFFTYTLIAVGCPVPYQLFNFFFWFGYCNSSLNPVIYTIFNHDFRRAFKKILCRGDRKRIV
In short: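 Competition binding using hydrogen oxalate salts of the compounds: [3H]clonidine on rat cortex membranes (α2) or [3H]idazoxan on rabbit kidney membranes (I2). IC50 by nonlinear regression of displacement data, converted to Ki by Cheng–Prusoff and given as pKi ± SEM.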

[2] = Displacement of [3H]idazoxan from imidazoline receptor I-2 of rabbit kidney membranes
[3] = Relative binding to I2 and I1 imidazoline receptors […]
[4] = Relative binding to I2 imidazoline and alpha-2 adrenergic receptors […]
[5] = target: Nischarin (Rattus norvegicus); experiment: Displacement of [125I]p-iodoclonidine from imidazoline receptor I-1 of PC12 cell membranes

Question: Which results are given for c1ccc([C@@H]2C[C@H]2C2=NCCN2)cc1?
Answer: Log Ki [1]: -6.92; Log Ki [2]: -8.22

Question: What does the source list for c1ccc([C@H]2C[C@@H]2C2=NCCN2)cc1?
Answer: Log Ki [1]: -6.62; Log Ki [2]: -6.91

Question: With c1ccc(C2CC2C2=NCCN2)cc1 (racemic) as the compound, how does the “Log Ki” value [1] read?
Answer: Its value is -6.4.

Question: And the “Log Ki” value [2]?
Answer: Its value is -7.64.

Question: For c1ccc(C2CC2C2=NCCN2)cc1 (stereo in doubt; 4a(+/-)) [listing 1 of 2 here], which “Log Ki” value [1] is on record?
Answer: Its value is -4.53.

Question: And the “Log Ki” value [2]?
Answer: Its value is -6.05.

Question: Which Ratio [3] does the source give for c1ccc(C2CC2C2=NCCN2)cc1 (stereo in doubt; 4a(+/-)) [listing 2 of 2 here] here?
Answer: Its Ratio is 7.

Question: What about the Ratio [4] of the same compound?
Answer: Its Ratio is 33.

Question: What does the source list for C(=C\c1ccccc1)/C1=NCCN1 [TRACIZOLINE]?
Answer: Log Ki [1]: -4.85; Ratio [3]: 10; Ratio [4]: 7410; Log Ki [2]: -8.72; Ki [5]: 19.1 nM
